Source: PubChem (The Scripps Research Institute Molecular Screening Center)
CHRM4 agonist = human M4 muscarinic receptor agonists, primary screen, CHO-K1 cells, Fluo-8 calcium fluorescence; Muscarinic acetylcholine receptor M4 (Homo sapiens), P08173; CHO-K1 hM4/Gqi5; vehicle 0%, full acetylcholine response 100%; activation, % at 3 µM; 360,000 compounds, 0.14% hits;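 active means activation above the run mean over all test wells plus 3 SD, cut at about 32% in these data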;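 further: peak over basal fluorescence ratio per well then scaled between controls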
Target sequence (P08173 whole entry, looked up): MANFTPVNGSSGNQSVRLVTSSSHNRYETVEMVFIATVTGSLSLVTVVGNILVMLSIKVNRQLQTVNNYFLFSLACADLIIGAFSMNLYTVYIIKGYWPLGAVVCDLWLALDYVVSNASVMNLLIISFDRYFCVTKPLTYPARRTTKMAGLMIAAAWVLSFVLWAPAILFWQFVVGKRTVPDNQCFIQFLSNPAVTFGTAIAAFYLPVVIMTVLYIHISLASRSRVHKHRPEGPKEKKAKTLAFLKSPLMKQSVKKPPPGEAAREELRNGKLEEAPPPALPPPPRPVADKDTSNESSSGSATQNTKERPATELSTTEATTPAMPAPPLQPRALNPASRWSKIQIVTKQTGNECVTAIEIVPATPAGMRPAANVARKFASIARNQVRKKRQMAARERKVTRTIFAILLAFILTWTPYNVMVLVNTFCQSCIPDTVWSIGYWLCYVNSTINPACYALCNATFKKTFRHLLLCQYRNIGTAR
CHRM4 PAM = human M4 muscarinic receptor positive allosteric modulators, primary screen, CHO-K1 cells, Fluo-8 calcium fluorescence; Muscarinic acetylcholine receptor M4 (Homo sapiens), P08173; CHO-K1 hM4/Gqi5, ACh EC20; 0% = ACh EC20, 100% = maximal ACh; 360,000 compounds, 0.4% hits; activation, % at 3 µM;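 active means activation above its plate's cutoff, the mean activation of sample wells plus 3 SD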
M4 antag = human M4 muscarinic receptor antagonists, primary screen, CHO cells, Fluo-8 calcium fluorescence | Muscarinic acetylcholine receptor M4 (Homo sapiens), P08173 | CHO-hM4 cells, ACh EC80 | inhibition, % at 3 µM | 360,000 compounds, 0.73% hits;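 active means inhibition above its plate's cutoff, the mean inhibition of sample wells plus 3 SD, cut at about 27% in these data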
CHRM5 antagonist = human M5 muscarinic receptor antagonists, primary screen, CHO cells, Fluo-8 calcium fluorescence. CHO-hM5 cells, ACh EC80. Muscarinic acetylcholine receptor M5 (Homo sapiens), P08912. inhibition, % at 3 µM. 360,000 compounds, 0.59% hits;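 active means inhibition above a per-plate cutoff, the mean of that plate's test compounds plus 3 SD, cut at about 27% in these data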
M5 ag = human M5 muscarinic receptor agonists, primary screen, CHO-K1 cells, Fluo-8 calcium fluorescence; Muscarinic acetylcholine receptor M5 (Homo sapiens), P08912; CHO-K1 hM5 cells; 0% DMSO wells, 100% maximal acetylcholine response; activation, % at 3 µM; 360,000 compounds, 0.19% hits;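 active means activation above the run's mean over test compounds plus 3 SD, cut at about 23% in these data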;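 further: signal is peak over basal fluorescence ratio across the kinetic read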
M5 PAM = human M5 muscarinic receptor positive allosteric modulators, primary screen, CHO-K1 cells, Fluo-8 calcium fluorescence; CHO-K1 hM5, ACh EC20 PAM; 0% = ACh EC20, 100% = ACh EC100; activation, % at 3 µM; 360,000 compounds, 0.3% hits;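 active means activation above the run cutoff, the mean activation of all test compounds plus 3 SD, cut at about 18% in these data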
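Measured by: Fluo-8 calcium fluorescence; material: human M5 receptor in CHO-K1 cells; schedule: Post-acetylcholine fluorescence recording 140 s; benchmarks: low control EC20 acetylcholine (0%), high control EC100 acetylcholine (100%); read-out: Max/basal fluorescence ratio as % of EC20–EC100 ACh window; compound: single dose, 3 µM nominal final test concentration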
Hits are given with their value; n = inactive. Only some compounds are listed: those with a hit (about 1.8% of all), similar ones and a draw of the others.

SMILES	CHRM4 agonist	CHRM4 PAM	M4 antag	CHRM5 antagonist	M5 ag	M5 PAM
COc1ccc(S(=O)(=O)N2CCSCC2)cc1C(N)=O	n	14.1	n	n	n	n
CCN1C(=O)/C(=C2\Sc3ccccc3N2CC)OC1=S	n	23	n	n	n	n
O=C(CSCc1ccc(F)cc1)N1CCN(c2ccc(F)cc2)CC1	n	n	n	n	n	n
O=C(Nc1ccccc1)Nc1ccccc1NS(=O)(=O)c1cccs1	n	n	n	n	n	n
C[C@H]1CC[C@@]2(O[C@@H](CCO)C[C@@H](O)[C@@H]2O)O1	n	n	n	n	n	n
CCCCC(=O)N(C)c1c(C)nc2ccc(C(=O)N(C)Cc3ccco3)cn12	n	n	n	n	n	n
C[C@@H](CN1CCC[C@H]1CN1C(N)=NC[C@@H]1Cc1ccccc1)N1C[C@@H](Cc2ccccc2)N(CCc2ccc(Cl)c(Cl)c2)C1=N	n	n	n	38.8	n	n
O=C(c1ccc(S(=O)(=O)N2CCCCCC2)cc1)N1CCN(c2ccccc2)CC1	n	n	n	28.4	n	n
COc1cc(/C=C2/SC(=S)N(CC(=O)O)C2=O)ccc1OCC(=O)Nc1ccc(C)c(C)c1	n	n	n	n	n	n
COC(=O)c1ccc(S(=O)(=O)N2CCCN(Cc3ccccc3)CC2)n1C	n	n	n	n	n	n
CSc1ccc(CC(=O)N2CCC(n3nccc3NC(=O)C3CC3)CC2)cc1	n	n	n	n	n	n
CC1(C)N=C(N)N=C(N)N1c1ccc(Oc2ccc(Cl)cc2)c(Cl)c1	n	n	n	33	n	n
O=c1c2cnn(-c3ccc(F)cc3)c2ncn1Cc1cccnc1	n	n	n	n	n	28.6
COc1cc(NC(C)CCCN)c2ncccc2c1Oc1ccccc1 (stereo unspecified)	n	n	n	n	n	25
O=C(NCCN1CCCC1)c1ccc(Cn2c(=S)[nH]c3cc4c(cc3c2=O)OCO4)cc1	n	n	n	n	27.6	n
CC(C)C[C@H](CO)N(Cc1ccccc1)S(=O)(=O)N(Cc1ccccc1)[C@@H](CO)CC(C)C	n	n	34	n	n	n
COc1ccc(C)c2sc(NC(=O)C3=COCCO3)nc12	n	36	n	n	n	n
CCCOc1nnnn1-c1ccccc1	n	19	n	n	n	n
CCN1CCN(c2ccc(NC(=O)c3cccc(OCc4ccccc4)c3)cc2)CC1	n	n	n	33	n	n
COC(=O)c1cccc(NC(=S)NCc2ccc(Cl)cc2)c1	n	n	n	n	n	n
CCOC(=O)/C(=C/c1ccc(Cl)cc1)NC(=O)c1ccco1	n	24	n	n	n	n
CC(=O)Nc1cccc(NC(=O)CSc2ncc(-c3ccc(Cl)cc3)n2Cc2ccco2)c1	n	n	29	n	n	n
Cc1ccc(S(=O)(=O)n2ccc3c2CCCC3=O)cc1	n	n	27	37	n	n
NC(=O)c1nc(C(=O)N2CCCCC2)c2ccccc2n1	n	n	n	n	n	n
C=C1C(=O)C=C2CN(C(=O)c3ccccc3)[C@@](Cc3ccc(F)cc3)(C(=O)OC)[C@@H]12	143	n	96	93	81	n
SMILES	CHRM4 agonist	CHRM4 PAM	M4 antag	CHRM5 antagonist	M5 ag	M5 PAM
CN(C)C(CNc1ccc(S(C)(=O)=O)cc1[N+](=O)[O-])Cc1ccccc1 (stereo unspecified)	n	n	n	n	n	n
CC1(C)CC(N2CCN(Cc3ccccc3)CC2)=CC(=[N+]2CCCCC2)C1	n	n	n	n	n	n
CC(C)(C)n1nnnc1C(c1cccs1)N1CCN(C/C=C/c2ccccc2)CC1 (stereo unspecified)	n	n	n	28	n	n
CCN(CC(=O)Nc1ccc(NC(C)=O)cc1)C(=O)CN1C(=O)NC(C)(c2ccc3ccccc3c2)C1=O (stereo unspecified)	n	26.6	n	n	n	n
CC1=CC(C)(C)N(C(=O)CNC2CCCC2)c2cc(C)ccc21	n	n	49	37	n	n
CC1CC(C)CN(C(=O)CCNC(=O)Cn2ccc3ccccc3c2=O)C1 (stereo unspecified)	n	n	n	n	n	n
Cc1ccc(C)n1-c1ccc(C(=O)NN)cc1	n	n	n	n	n	21
O=C(N/C(=C/c1ccc(F)cc1)C(=O)N1CCCCC1)c1ccco1	n	n	n	n	n	n
Clc1ccc2ccc3cccnc3c2n1	n	n	n	n	n	n
CSc1ccc(CN2CCC(Oc3cccc(C(=O)N4CCCC4)c3)CC2)cc1	n	n	55	69	n	n
Nc1ncn(C(=S)Nc2ccccc2)n1	n	n	n	n	n	n
C=CCOc1ccc(/C=N/NC(=O)c2c(C)nc3ccc(Cl)cn23)cc1	n	n	n	n	n	n
COc1ccc(C(C(=O)OCCN(C)C)c2ccccc2)cc1 (stereo unspecified)	n	n	n	n	n	n
Cc1cc(C)nc(NS(=O)(=O)c2ccc(NC(=O)CSc3nc4ccccc4[nH]3)cc2)n1	n	n	n	n	n	n
C#CCOCCOCCOCCNc1nc(N2CCN(C(=O)CCCCCCCCCCNC(=O)[C@@H](CCC(=O)O)n3cc(CCCCCN)nn3)CC2)nc(N2CCN(C(=O)CCCCCCCCCCNC(=O)[C@H](CO)n3cc(CCCCCN)nn3)CC2)n1	n	n	n	n	n	n
Cc1cc(N/N=C/c2ccccc2O)nc(-c2ccccc2O)n1	n	n	n	n	n	n
COc1ccc(C2c3c(ncn(CCCO)c3=N)Oc3ccc4ccccc4c32)cc1 (stereo unspecified)	n	n	n	n	n	n
CCCCCC(=O)N1C[C@@H](n2cc(C3CC3)nn2)[C@H](O)C[C@@H]1c1ccc(Cl)cc1	n	n	n	n	n	n
COc1cccc(NC(=O)Cn2nc(Cc3cccnc3)c3ccccc3c2=O)c1	n	n	58.7	n	n	n
Cc1ccc(C)c(CN2C(=O)CSc3ccc(C(=O)NCCN4CCOCC4)cc32)c1	n	n	n	n	n	n
COc1cc(C(=O)NNC(=O)COc2ccc(C)cc2)ccc1OCC(=O)N1CCOCC1	n	23	n	n	n	n
Cc1ccc(C(=O)c2coc3cc([N+](=O)[O-])c(O)c([N+](=O)[O-])c23)cc1	n	31	n	n	n	n
